SR-BI HDL uptake: blocks mouse SR-BI lipid uptake from DiI-HDL. AID 488896. inhibition, % at 12.5 µM. ldlA[mSR-BI] CHO cells, DiI-HDL uptake fluorescence, 3 h. actives 0.96% (n = 320,000);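 active means mean replicate inhibition of at least 70% and a set share of replicates each scoring 70 or more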
NSD2 inh: blocks human histone methyltransferase NSD2; O96028; NSD2 peptide methylation, AlphaScreen, 120 min; inhibition, % at 12.5 µM; actives 0.54% (n = 310,000); AID 743445; in the data active means inhibition above about 50%
XiGFP reactiv: activators of X-chromosome reactivation in mouse fibroblasts; AID 743238; actives 0.055% (n = 360,000); activation, % at 7.58 µM; XiGFP mouse fibroblasts, % GFP-positive cells imaging, 3 d; cells co-treated with 5-aza-dC sensitizer; scaled so ellipticine positive control = 100%;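 active means mean normalized replicate activation at least 10% and every replicate at or above 10%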
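System: 68-5-11 XiGFP fibroblast line; Timing: 3 days compound exposure; Compound dosing: one concentration, pinned; Benchmarks: positive control ellipticine, 6 µM final; Buffer or medium: DMEM containing 5-aza-dC.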
SR-BI uptake up: SR-BI HDL lipid transfer activation; AID 504775; CHO ldlA[mSR-BI] cells, DiI-HDL uptake fluorescence, 3 h; 100 = double the neutral-control signal; actives 0.096% (n = 320,000); activation, % at 12.5 µM;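 active means mean replicate activation of at least 60% and every replicate at or above 60%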
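Assay system: LDL receptor-deficient CHO ldlA cells overexpressing murine SR-BI / Medium: BSA-supplemented, HEPES-buffered Ham's F12, pH 7.4 / Probe or stimulus: DiI-labelled HDL at 10 µg/mL final / Timing: compound with DiI-HDL co-incubation, 3 h at 37 °C / Technique: bottom-read cell fluorescence after medium removal, ex 550/em 595 nm / Measure: HDL uptake via cellular fluorescence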
ARNT TACC3 PPI: disrupts binding between human ARNT and TACC3 | Q9Y6A5 | AlphaScreen His-ARNT PAS-B/GST-TACC3 binding, luminescence; TACC3 fragment carries E629A point mutation | inhibition, % at 9.99 µM | actives 0.66% (n = 390,000);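 active means mean inhibition of replicates at least 50% and at least half of replicates each reaching 50%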
sPLA2-III inh: Inhibits HGIII-sPLA2 liposome hydrolysis, primary screen; Q9NZ20; QFRET BODIPY PC-A2 liposome hydrolysis, fluorescence; inhibition, % at 12.2 µM; actives 0.56% (n = 370,000); AID 743126;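 active means inhibition above mean plus 3 SD of compounds lying within the high and low control bounds, cut at about 19% in these data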
sPLA2 confirm: human GIII-sPLA2 inhibition, confirmation; shares compounds with sPLA2-III inh; AID 743280; actives 34% (n = 2,000); inhibition, % at 12.2 µM; recombinant hGIII-sPLA2, BODIPY PC-A2 QFRET fluorescence;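 active means mean inhibition across triplicates above the hit cutoff set in the earlier primary screen, cut at about 19% in these data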
535nm interf: optically interferes with 535nm fluorescence in sPLA2 counter-screen; shares compounds with sPLA2-III inh; BODIPY FL product fluorescence interference, QFRET; inhibition, % at 12.2 µM; actives 8.5% (n = 2,000); AID 743282;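 active means average inhibition above the solvent-only control mean plus 3 SD, cut at about 6% in these data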
BODIPY interf DR: interferes with 535nm fluorescence in dose response counter-screen; shares compounds with sPLA2-III inh; BODIPY FL product fluorescence interference, cell-free; IC50, µM; 240 tested, under 10 active;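 active means IC50 at or below 10 µM; inactive means IC50 above 10 µM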
Large screens that a line does not name were inactive (follow-up assays come after a bar, where shown). Compounds with a hit are over-represented: about 2% of the library has one in this group of screens.

COc1cc(CNc2ccc3[nH]c(=O)[nH]c3c2)ccc1OCc1ccccc1F	sPLA2-III inh 23.6 | sPLA2 confirm 24.1 | 535nm interf inactive
Cn1c(CBr)c(C(=O)c2ccc([N+](=O)[O-])cc2)c(=O)n(C)c1=O	sPLA2-III inh 22.1 | sPLA2 confirm inactive | 535nm interf inactive
COC(=O)NNC(=O)C12CC3CC(CC(C3)C1)C2	none (no result: ARNT TACC3 PPI)
N#Cc1ccc(-c2ccc3c(c2)[C@H]2[C@H](CCN2C(=O)c2ccc(F)cc2)[C@H](CO)N3)cc1	none (no result: SR-BI HDL uptake, NSD2 inh, SR-BI uptake up, sPLA2-III inh)
CCc1ccc(OCC(=O)N/N=C/c2cc([N+](=O)[O-])ccc2N2CCCCCC2)cc1	none
Cc1ccccc1NC(=S)c1nc2ccccc2[nH]1	SR-BI HDL uptake 78.7, ARNT TACC3 PPI 48.8, sPLA2-III inh 44.6 | sPLA2 confirm 31.4 | 535nm interf inactive | BODIPY interf DR inactive
COCCNC(=O)/C(C#N)=C/c1c(N2CC(C)OC(C)C2)nc2ccccn2c1=O (configuration not stated)	sPLA2-III inh 20.7 | sPLA2 confirm inactive | 535nm interf inactive
COc1ccc(C2Nc3ccccc3C(=O)N2c2ccc(F)cc2)cc1CSc1ccccn1 (configuration not stated)	sPLA2-III inh 20.1 | sPLA2 confirm inactive | 535nm interf inactive
COCCCNC(=O)CN(c1cccc(Cl)c1C)S(C)(=O)=O	none (no result: NSD2 inh, XiGFP reactiv)
Cc1ccccc1S(=O)(=O)N1[C@@H]2CNC[C@H]1C2c1ccc(-c2ccccc2)cc1 (some centres not stated)	none (no result: SR-BI HDL uptake, NSD2 inh, SR-BI uptake up, ARNT TACC3 PPI, sPLA2-III inh)
CCOC(=O)C1=C(C)NC(=O)NC1c1ccc(N(CC)CC)cc1 (configuration not stated)	sPLA2-III inh 20.0 (no result: NSD2 inh) | sPLA2 confirm inactive | 535nm interf inactive
CC(=O)NC12CC3CC(C1)CC(C(=O)N1CCN(S(=O)(=O)c4ccccc4[N+](=O)[O-])CC1)(C3)C2	none
Cn1cc(Cl)c(C(=O)NNC(=S)NCc2ccco2)n1	sPLA2-III inh 29.7 | sPLA2 confirm 25.0 | 535nm interf 6.3
O=C1C=C(c2ccccc2)CC(/C=C/c2ccccc2)C1 (configuration not stated)	none
O=C(NCc1ccccc1)c1cc(C2CCCCN2C(=O)CCCc2ccccc2)on1 (configuration not stated)	none (no result: SR-BI HDL uptake, SR-BI uptake up, ARNT TACC3 PPI)
CCn1c(SCC(=O)NC2CCCCC2)nnc1-c1cccs1	none (no result: XiGFP reactiv)
CCCCNC(=O)C1c2ccccc2OCC(=O)N1CC(F)(F)F (configuration not stated)	sPLA2-III inh 20.3 (no result: SR-BI HDL uptake, NSD2 inh, SR-BI uptake up, ARNT TACC3 PPI) | sPLA2 confirm inactive | 535nm interf inactive
Cc1c(Cl)c(C(=O)NNC(=S)NCc2ccco2)nn1C	sPLA2-III inh 35.1 (no result: XiGFP reactiv) | sPLA2 confirm 41.2 | 535nm interf inactive | BODIPY interf DR inactive
COc1ccc(C)cc1NC(=O)CCCN1C(=S)NC(C)(C)CC1C (configuration not stated)	sPLA2-III inh 23.6 (no result: XiGFP reactiv) | sPLA2 confirm inactive | 535nm interf inactive
O=c1cc2oc3cc(O)c(O)cc3c(-c3ccccc3O)c-2cc1O	none (no result: NSD2 inh, XiGFP reactiv, sPLA2-III inh)
O=C(Cc1cnn(-c2ccccc2)c1)c1ccc(O)c(O)c1O	sPLA2-III inh 24.1 (no result: NSD2 inh, XiGFP reactiv) | sPLA2 confirm inactive | 535nm interf inactive
CCCOC(=O)CSc1nc(N2CCOCC2)c2c(c1C#N)CC(C)(C)OC2	none
Oc1cccc2cc3cccc(O)c3c(O)c12	none (no result: NSD2 inh, XiGFP reactiv, sPLA2-III inh)
CC1CC(C)(C)NC(=S)N1CC(=O)NCc1ccccc1Cl (configuration not stated)	sPLA2-III inh 30.0 (no result: NSD2 inh) | sPLA2 confirm inactive | 535nm interf inactive
COc1cc([N+](=O)[O-])ccc1N	sPLA2-III inh 28.4 | sPLA2 confirm inactive | 535nm interf inactive
CCOc1ccc(OCC)c(NC(=O)CCCN2C(=S)NC(C)(C)CC2C)c1 (configuration not stated)	sPLA2-III inh 24.9 | sPLA2 confirm 23.7 | 535nm interf inactive
CCC(CC)c1nc2ccccc2c(=O)[nH]1	none
CCN(CC)c1ccc(C(=C2C=CC(=[N+](CC)CC)C=C2)c2ccccc2)cc1	ARNT TACC3 PPI 22.8, sPLA2-III inh 62.8 | sPLA2 confirm 75.3 | 535nm interf inactive
CCOc1ccc2oc(-c3ccccc3)c(C(N)=O)c2c1	none
CCOc1ccc(C(=O)Nc2nncs2)cc1OCC	sPLA2-III inh 21.6 (no result: XiGFP reactiv) | sPLA2 confirm inactive | 535nm interf inactive
Cc1cccc(NCC(=O)NNC(=S)Nc2ccccc2)c1	ARNT TACC3 PPI 46.9, sPLA2-III inh 23.1 | sPLA2 confirm inactive | 535nm interf inactive
CCCCn1c(NC(=O)c2ccco2)c(S(=O)(=O)c2ccc(C)cc2)c2nc3ccccc3nc21	none (no result: NSD2 inh, ARNT TACC3 PPI)
CCCOc1ccc(Br)cc1CSC(=N)N	sPLA2-III inh 34.7 | sPLA2 confirm inactive | 535nm interf inactive
C[C@@H]1CCCCO[C@@H](CN(C)Cc2ccccc2)[C@@H](C)CN([C@H](C)CO)C(=O)c2cc(N(C)C)ccc2O1	sPLA2-III inh 23.6 (no result: SR-BI HDL uptake, NSD2 inh, SR-BI uptake up) | sPLA2 confirm inactive | 535nm interf inactive
COc1cc(/C=N/NC(=O)c2ccc3c(c2)OCCO3)cc(Br)c1O	sPLA2-III inh 20.1 (no result: NSD2 inh, ARNT TACC3 PPI) | sPLA2 confirm inactive | 535nm interf inactive
Cc1ccc(C)c(S(=O)(=O)N2CCN(C(=O)c3cncc(Br)c3)CC2)c1	none
C=CCn1c(Cc2cccc3ccccc23)n[nH]c1=S	none
O=C(COC(=O)c1ncc(Cl)c(Cl)c1Cl)Nc1cccnc1Cl	sPLA2-III inh 20.2 (no result: ARNT TACC3 PPI) | sPLA2 confirm inactive | 535nm interf inactive
CCN(CC)C(=O)CSc1nc2ccccc2c(=O)n1-c1ccccc1OC	none (no result: XiGFP reactiv)
N=C(N)SCc1ccc(Cl)c2ccccc12	sPLA2-III inh 44.8 | sPLA2 confirm 32.2 | 535nm interf inactive | BODIPY interf DR inactive
Cc1ccc(-n2nc3c(=O)n(CC(=O)NCc4ccccc4Cl)nc(C)c3c2C)cc1	none
CCC(CC)COC(=O)C1=C(C)NC(=O)NC1c1ccc(N(C)C)cc1 (configuration not stated)	sPLA2-III inh 23.5 | sPLA2 confirm 23.0 | 535nm interf inactive
COCC(=O)Nc1nc2n(n1)C(c1ccccc1Cl)CC(c1ccc(OC)cc1)N2 (configuration not stated)	none (no result: XiGFP reactiv)
Cc1oc2cc3oc(=O)c(CC(=O)O)c(C)c3cc2c1-c1ccccc1	none
COc1ccccc1S(=O)(=O)N[C@@H]1CC[C@H](CC(=O)N2CCOCC2)O[C@H]1CO	none (no result: SR-BI HDL uptake, NSD2 inh, SR-BI uptake up, ARNT TACC3 PPI, sPLA2-III inh)
